# Data from ChEMBL document CHEMBL4428120, “In silico and in vitro methods to identify ebola virus VP35-dsRNA inhibitors” (Bioorg Med Chem, 2016).
# Activity calls are given as the source filed them. No cut-off for these calls is given here.
# Experiments:
# Ebolavirus [1] = experiment: Inhibition of fluorescent dsRNA probe binding to N-terminal His-tagged recombinant Ebola virus VP35 interferon inhibitory domain assessed as normalized intensity for DNA binding at 200 uM pre-incubated for 5 mins before dsRNA addition and measured after 5 mins by ethidium bromide displacement based EMSA method relative to control; design: scale not given: the % may be the effect or the level left
# [2] = (§1) Inhibition of fluorescent dsRNA probe binding to N-terminal His-tagged recombinant Ebola virus VP35 interferon inhibitory domain pre-incubated for 5 mins before dsRNA addition and measured after 5 mins by ethidium bromide displacement based EMSA method relative to control; design: species or system Ebolavirus
# Method in brief: (§2)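 EMSA: Ni-NTA-purified recombinant VP35 IID was 400 nM before probe addition, in Tris-HCl pH 7.5/NaCl/10% glycerol buffer. Compound was diluted twofold serially from 200 μM and incubated 5 min. An equal volume of 60 nM Cy5.5-dsRNA probe was added, then 5 min at room temperature and then on ice. Agarose gel, infrared scan; IC50 taken from the dose-response.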
# Ebolavirus [3] = experiment: as §1; method in brief: as §2
# DNA = experiment: Binding affinity to DNA (unknown origin) assessed as inhibition of fluorescent dsRNA probe binding to DNA at 200 uM at 200 uM pre-incubated for 5 mins before dsRNA addition and measured after 5 mins by ethidium bromide displacement based EMSA method relative to control; assay type: nucleic-acid assay
# RNA = experiment: Binding affinity to RNA (unknown origin) assessed as inhibition of fluorescent dsRNA probe binding to DNA at 200 uM at 200 uM pre-incubated for 5 mins before dsRNA addition and measured after 5 mins by ethidium bromide displacement based EMSA method relative to control; assay type: nucleic-acid assay
# Ebolavirus [4] = experiment: Inhibition of fluorescent dsRNA probe binding to N-terminal His-tagged recombinant Ebola virus VP35 interferon inhibitory domain at 200 uM pre-incubated for 5 mins before dsRNA addition and measured after 5 mins by ethidium bromide displacement based EMSA method relative to control
# Method in brief: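 Recombinant VP35 IID was expressed in E. coli BL-21 and purified on Ni-NTA. It was 400 nM before probe addition, in 10 mM Tris-HCl pH 7.5, 10 mM NaCl, 10% glycerol, with 200 μM compound for 5 min. An equal volume of 60 nM Cy5.5-labelled 10-bp dsRNA was added, then 5 min at room temperature and then on ice. Run on 1% agarose in chilled TAE; infrared scan.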
smiles,measurement,setting,value
COC1=C/C(=C/C=C(\NNC(=S)NN)c2sc(NNC(C)=O)nc2C)C=CC1=O,Activity,Ebolavirus [1],81.5%
same,IC50,[2],20 µM
same,inhibition,Ebolavirus [3],Dose-dependent effect
same,Activity,DNA,inactive
same,Activity,RNA,inactive
Cc1nc(-n2nc(-c3ccccc3)cc2-c2ccccc2)sc1C(=O)/C=C/c1ccc([N+](=O)[O-])cc1,Activity,Ebolavirus [1],76.3%
same,Activity,DNA,inactive
same,Activity,RNA,inactive
O=C(OCCCCOC(=O)N1C(=O)c2ccccc2C1=O)N1C(=O)c2ccccc2C1=O,Activity,Ebolavirus [1],46.8 to 78.5%
same,inhibition,Ebolavirus [4],> 50%
same,Activity,DNA,Active
same,Activity,RNA,Active
CN1CCN(CCSC(=O)C(Cl)(c2ccccc2)C2CCCC2)CC1 (stereo not drawn),Activity,Ebolavirus [1],72.3 to 91.8%
same,inhibition,Ebolavirus [4],> 50%
same,Activity,DNA,inactive
same,Activity,RNA,inactive
NC(=O)NC(NC(=O)NC(NC(N)=O)c1ccco1)c1ccco1 (stereo not drawn),Activity,Ebolavirus [1],98.1 to 116%
same,IC50,[2],4 µM
same,inhibition,Ebolavirus [4],> 50%
same,Activity,DNA,inactive
same,Activity,RNA,inactive
Nc1nnc2nc(CC(=O)c3cccc([N+](=O)[O-])c3)c(CC(=O)c3cccc([N+](=O)[O-])c3)nn12,Activity,Ebolavirus [1],60.7 to 88.8%
same,Activity,DNA,inactive
same,Activity,RNA,inactive
c1coc(CNCNCc2ccco2)c1,Activity,Ebolavirus [1],45 to 98.4%
same,inhibition,Ebolavirus [4],inactive
same,Activity,DNA,inactive
same,Activity,RNA,inactive
CNCc1ccco1,Activity,Ebolavirus [1],110 to 117%
same,inhibition,Ebolavirus [4],inactive
same,Activity,DNA,inactive
same,Activity,RNA,inactive
CCOC(=O)NC(NC(=O)OCC)c1ccc(C(NC(=O)OCC)NC(=O)OCC)cc1,Activity,Ebolavirus [1],79.6 to 108%
same,inhibition,Ebolavirus [4],> 50%
same,Activity,DNA,inactive
same,Activity,RNA,inactive
CCC(=O)NNC(/C=C/c1cccc(O)c1)=C1/S/C(=N\c2ccc(C)cc2[N+](=O)[O-])N=C1C,Activity,Ebolavirus [1],73.8 to 92.7%
same,Activity,DNA,inactive
same,Activity,RNA,inactive
CCOc1ccccc1C(SCC(=O)O)SCC(=O)O,Activity,Ebolavirus [1],92 to 107%
same,inhibition,Ebolavirus [4],> 50%
same,Activity,DNA,inactive
same,Activity,RNA,inactive
